How the values were obtained:
[1] = Inhibition of HCV NS5B RNA polymerase assessed as incorporation of 32P-UMP into RNA; set-up: species or system Hepacivirus hominis
How it was run: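 Steady-state Ki against truncated NS5B (wild-type and S282T) on minus IRES template, 27°C, HEPES pH 7.5 with Mg2+/Mn2+/DTT and [α-32P]UTP. For ATP analog, UTP 10, GTP and CTP 100 μM, ATP and inhibitor varied. For CTP analogs, UTP 10, ATP and GTP 100 μM, CTP and inhibitor varied. Membrane-bound product counted, rates fit to competitive inhibition.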

[2] = Inhibition of HCV NS5B RNA polymerase S282T mutant assessed as incorporation of 32P-UMP into RNA; set-up: species or system Hepacivirus hominis
How it was run: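 Purified 21-aa C-terminally truncated NS5B (S282T; wild type for comparison) on minus-IRES template, run in 50 mM HEPES pH 7.5 with 1 mM MgCl2, 0.75 mM MnCl2, 2 mM DTT and [α-32P]UTP at 27°C. Natural substrate and inhibitor were both varied against fixed remaining NTPs (UTP 10 μM, others 100 μM). Product was membrane-captured and counted. Ki was obtained by fitting a competitive inhibition equation.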

SMILES	Ki [1] [µM]	Ki [2] [µM]
C[C@@]1(O)[C@H](O)[C@@H](COP(=O)(O)OP(=O)(O)OP(=O)(O)O)O[C@H]1n1cnc2c(N)ncnc21	1.5	21.8
C[C@@]1(F)[C@H](O)[C@@H](COP(=O)(O)OP(=O)(O)OP(=O)(O)O)O[C@H]1n1ccc(N)nc1=O [PSI-6130-TP]	4.3	2.5
C[C@@]1(O)[C@H](O)[C@@H](COP(=O)(O)OP(=O)(O)OP(=O)(O)O)O[C@H]1n1ccc(N)nc1=O [2'-C-METHYLCYTIDINE TRIPHOSPHATE]	1.6	3.8

Source: ChEMBL document CHEMBL1142170, “Mechanism of activation of beta-D-2'-deoxy-2'-fluoro-2'-c-methylcytidine and inhibition of hepatitis C virus NS5B RNA polymerase” (Antimicrob Agents Chemother, 2007)
